{"source": "ChEMBL document CHEMBL1122586", "about": "“Cytochrome P-455 nm complex formation in the metabolism of phenylalkylamines. 8. Stereoselectivity in metabolic intermediary complex formation with a series of chiral 2-substituted 1-phenyl-2-aminoethanes” (J Med Chem, 1984)", "data": [{"experiment": "Apparent Michaelis-Menten constant (Km (app)) for the metabolic intermediary complex formation was reported.", "format": "ADME", "settings": "read-out: Km app", "method_in_brief": "(§1)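 Liver microsomes from male Sprague-Dawley rats (200–240 g) pretreated with phenobarbital ip (three daily injections of 80, then 40 mg/kg on day 4), isolated by gel filtration. Incubation at 25 °C, 1 mg/mL protein, 50 mM potassium phosphate pH 7.5, 10 mM MgCl2, with substrate. Started by NADPH. ΔA455–490 per μmol P-450 versus time read by difference spectroscopy. Vmax(obsd) and Km(app) come from linear plots over a defined substrate range.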", "units": {"Km": "µM"}, "values": [{"smiles": "CCC[C@H](N)Cc1ccccc1.Cl", "Km": 32}, {"smiles": "CCCC[C@H](N)Cc1ccccc1.Cl", "Km": 21}, {"smiles": "CCC[C@@H](N)Cc1ccccc1.Cl", "Km": 28}, {"smiles": "C[C@@H](N)Cc1ccccc1.Cl", "Km": "~270"}, {"smiles": "CCCC[C@@H](N)Cc1ccccc1.Cl", "Km": 16}, {"smiles": "C[C@H](N)Cc1ccccc1.Cl", "Km": "~280"}, {"smiles": "CCC(N)Cc1ccccc1.Cl", "note": "(stereo unspecified)", "Km": 30}, {"smiles": "CC[C@@H](N)Cc1ccccc1.Cl", "Km": 23}]}, {"experiment": "Compound was tested for the maximal velocity of metabolic intermediary complex formation", "format": "ADME", "settings": "not given", "method_in_brief": "as §1", "values": [{"smiles": "CCC[C@H](N)Cc1ccccc1.Cl", "Vmax": 9.1}, {"smiles": "CCCC[C@H](N)Cc1ccccc1.Cl", "Vmax": 10.5}, {"smiles": "CCC[C@@H](N)Cc1ccccc1.Cl", "Vmax": 5.1}, {"smiles": "C[C@@H](N)Cc1ccccc1.Cl", "Vmax": "~ 1.5"}, {"smiles": "CCCC[C@@H](N)Cc1ccccc1.Cl", "Vmax": 5.7}, {"smiles": "C[C@H](N)Cc1ccccc1.Cl", "Vmax": "~ 1.6"}, {"smiles": "CCC(N)Cc1ccccc1.Cl", "note": "(stereo unspecified)", "Vmax": 4}, {"smiles": "CC[C@@H](N)Cc1ccccc1.Cl", "Vmax": 3.2}]}]}
